# From ChEMBL document CHEMBL3045357, “DNA adducts as biomarkers for oxidative and genotoxic stress from pesticides in crop plants” (J Agric Food Chem, 2008)
# Tests used:
# Type in all cases: organism-based
# Conditions in all cases: in vivo, other, 336 h
# Glycine max [1] = test: Genotoxicity in Glycine max (soybean) exposed to compound through spray 4 times over 2 weeks assessed as relative adduct level A6 measured per 10^9 nucleotides using HX-dG internal standard using [32P]labeling based autoradiography relative to untreated control
# Method in brief: (§1)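 Plants (2–6 weeks grown), groups of 2–4, sprayed 4 times over 2 weeks with formulations diluted per label (chlorothalonil 1:256, carbaryl 1:64 in water); controls water-sprayed. DNA from 1 g leaf via DNeasy Maxi kit. 10 µg DNA digested with micrococcal nuclease/spleen phosphodiesterase (4 h, 37 °C), NP1-enriched (45 min, 37 °C), labelled with [γ-32P]ATP/T4 kinase (45 min, 37 °C).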
# Glycine max [2] = test: Genotoxicity in Glycine max (soybean) exposed to compound through spray 4 times over 2 weeks assessed as relative adduct level A5 measured per 10^9 nucleotides using HX-dG internal standard using [32P]labeling based autoradiography relative to untreated control; method in brief: as §1
# Glycine max [3] = test: Genotoxicity in Glycine max (soybean) exposed to compound through spray 4 times over 2 weeks assessed as relative adduct level A4 measured per 10^9 nucleotides using HX-dG internal standard using [32P]labeling based autoradiography relative to untreated control; method in brief: as §1
# Glycine max [4] = test: Genotoxicity in Glycine max (soybean) exposed to compound through spray 4 times over 2 weeks assessed as relative adduct level A3 measured per 10^9 nucleotides using HX-dG internal standard using [32P]labeling based autoradiography relative to untreated control; method in brief: as §1
# Glycine max [5] = test: Genotoxicity in Glycine max (soybean) exposed to compound through spray 4 times over 2 weeks assessed as relative adduct level A6 measured per 10^9 nucleotides using [32P]labeling based autoradiography relative to untreated control; method in brief: as §1
# Glycine max [6] = test: Genotoxicity in Glycine max (soybean) exposed to compound through spray 4 times over 2 weeks assessed as relative adduct level A5 measured per 10^9 nucleotides using [32P]labeling based autoradiography relative to untreated control; method in brief: as §1
# Glycine max [7] = test: Genotoxicity in Glycine max (soybean) exposed to compound through spray 4 times over 2 weeks assessed as relative adduct level A4 measured per 10^9 nucleotides using [32P]labeling based autoradiography relative to untreated control; method in brief: as §1
# Glycine max [8] = test: Genotoxicity in Glycine max (soybean) exposed to compound through spray 4 times over 2 weeks assessed as relative adduct level A3 measured per 10^9 nucleotides using [32P]labeling based autoradiography relative to untreated control; method in brief: as §1
# Glycine max [9] = test: Genotoxicity in Glycine max (soybean) exposed to compound through spray 4 times over 2 weeks assessed as relative adduct level A2 measured per 10^9 nucleotides using [32P]labeling based autoradiography relative to untreated control; method in brief: as §1
# Glycine max [10] = test: Genotoxicity in Glycine max (soybean) exposed to compound through spray 4 times over 2 weeks assessed as relative adduct level A1 measured per 10^9 nucleotides using [32P]labeling based autoradiography relative to untreated control; method in brief: as §1
# Glycine max [11] = test: Genotoxicity in Glycine max (soybean) exposed to compound through spray 4 times over 2 weeks assessed as HNE-dG adducts using [32P]labeling based autoradiography (reference value: 34 cpm); method in brief: as §1
# Glycine max [12] = test: Genotoxicity in Glycine max (soybean) exposed to compound through spray 4 times over 2 weeks assessed as relative adduct level A2 measured per 10^9 nucleotides using HX-dG internal standard using [32P]labeling based autoradiography relative to untreated control; method in brief: as §1
# Glycine max [13] = test: Genotoxicity in Glycine max (soybean) exposed to compound through spray 4 times over 2 weeks assessed as relative adduct level A1 measured per 10^9 nucleotides using HX-dG internal standard using [32P]labeling based autoradiography relative to untreated control; method in brief: as §1
# Glycine max [14] = test: Genotoxicity in Glycine max (soybean) exposed to compound through spray 4 times over 2 weeks assessed as HX-dG adducts using [32P]labeling based autoradiography; method in brief: as §1
# Glycine max [15] = test: Genotoxicity in Glycine max (soybean) exposed to compound through spray 4 times over 2 weeks assessed as HNE-dG adducts measured per 10^9 nucleotides using [32P]labeling based autoradiography (reference value: 2 no unit); method in brief: as §1
# Glycine max [16] = test: Genotoxicity in Glycine max (soybean) exposed to compound through spray 4 times over 2 weeks assessed as HX-dG adducts measured per 10^9 nucleotides using [32P]labeling based autoradiography; method in brief: as §1
smiles,measurement,setting,value
CCOP(=S)(OCC)Oc1cc(C)nc(C(C)C)n1 [DIMPYLATE],Activity,Glycine max [1],1396 cpm
same,Activity,Glycine max [2],341 cpm
same,Activity,Glycine max [3],927 cpm
same,Activity,Glycine max [4],1377 cpm
same,Activity,Glycine max [5],27
same,Activity,Glycine max [6],7
same,Activity,Glycine max [7],18
same,Activity,Glycine max [8],27
same,Activity,Glycine max [9],49
same,Activity,Glycine max [10],1
same,Activity,Glycine max [11],1679 cpm
same,Activity,Glycine max [12],2483 cpm
same,Activity,Glycine max [13],46 cpm
same,Activity,Glycine max [14],1823 cpm
same,Activity,Glycine max [15],33
same,Activity,Glycine max [16],47
